From ChEMBL document CHEMBL1136558, “Inhibition of mast cell leukotriene release by thiourea derivatives” (Bioorg Med Chem Lett, 2003)

What follows are compounds tested on RBL-2H3 (assay: Inhibition of IgE receptor/FcERI mediated leukotriene release from rat RBL-2H3 cells).
Assay type: functional, cell-based
Outline: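 RBL-2H3 rat mast cells were sensitized with monoclonal anti-DNP IgE ([…]) for 1 h at 37 °C, washed to remove unbound IgE, and overlaid with PIPES-buffered saline containing 1 mM CaCl2. Cells were preincubated with compound or vehicle, then challenged with 20 ng/mL DNP-BSA for 30 min at 37 °C and centrifuged at 200g for 10 min at 4 °C. LTC4 was measured in cell-free supernatants and reported as IC50.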

Row | IC50 [µM] | Structure (SMILES)
1 | 25.9 | Cc1csc(N/C(S)=N/[C@H](C)c2cccc3ccccc23)n1
2 | 0.002 | CCOC(=O)Cc1csc(/N=C(\S)N[C@@H](C)c2cccc3ccccc23)n1
3 | 12.6 | Oc1ccc(CC/N=C(\S)Nc2ccc(Cl)cn2)cc1
4 | > 100 | C[C@H](/N=C(\S)Nc1ccccn1)c1cccc2ccccc12
5 | 0.005 | Cc1ccc(N/C(S)=N/[C@H](C)c2cccc3ccccc23)nc1
6 | > 100 | C[C@@H](/N=C(\S)Nc1nccs1)c1cccc2ccccc12
7 | 1.6 | Cc1cccc(N/C(S)=N/[C@@H](C)c2cccc3ccccc23)n1
8 | > 100 | Cc1cc(C)nc(N/C(S)=N/[C@@H](C)c2cccc3ccccc23)c1
9 | > 100 | Cc1cccc2sc(N/C(S)=N/[C@@H](C)c3cccc4ccccc34)nc12
10 | > 100 | COc1ccc2nc(/N=C(\S)N[C@H](C)c3cccc4ccccc34)sc2c1
11 | 83.2 | Cc1csc(N/C(S)=N/[C@@H](C)c2cccc3ccccc23)n1
12 | > 100 | Cc1cc(C)nc(N/C(S)=N/[C@H](C)c2cccc3ccccc23)c1
13 | 6.8 | COc1cc2ncnc(Nc3cc(Br)c(O)c(Br)c3)c2cc1OC
14 | > 100 | C[C@H](/N=C(\S)Nc1nccs1)c1cccc2ccccc12
15 | > 100 | Cc1cccc2sc(N/C(S)=N/[C@H](C)c3cccc4ccccc34)nc12
16 | 6.1 | S=C(NCCc1c[nH]c2ccccc12)Nc1ccc(Br)cn1
17 | > 100 | Cc1ccc(N/C(S)=N/[C@@H](C)c2cccc3ccccc23)nc1
18 | 8.5 | Oc1ccc(CC/N=C(\S)Nc2ccccn2)cc1
19 | > 100 | C[C@@H](/N=C(\S)Nc1ccccn1)c1cccc2ccccc12
20 | > 100 | C[C@H](/N=C(\S)Nc1nc2ccccc2s1)c1cccc2ccccc12
21 | 16.8 | Oc1ccc(CC/N=C(\S)Nc2ccc(Br)cn2)cc1
22 | > 100 | C[C@@H](/N=C(\S)Nc1ccc(Cl)cn1)c1cccc2ccccc12
23 | 4.9 | S=C(NCCc1c[nH]c2ccccc12)Nc1ccc(Cl)cn1
24 | 0.002 | CCOC(=O)Cc1csc(/N=C(\S)N[C@H](C)c2cccc3ccccc23)n1
25 | > 100 | C[C@H](/N=C(\S)Nc1ccc(Br)cn1)c1cccc2ccccc12
26 | 18.9 | C[C@@H](/N=C(\S)Nc1nc2ccccc2s1)c1cccc2ccccc12
